# According to publication PMC4561207 (Child's nervous system : ChNS : official journal of the …, 2015):
# Test system: Plasma VEGF, bFGF, endostatin and IL8 and urine MMPs
# Test: Pharmacodynamic biomarkers in plasma and urine
# Assay type: in vivo, human
# Conditions: baseline vs day 7–14 of cycle 1, or baseline vs end of cycle 2
# Method in brief: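 Plasma VEGF, bFGF, endostatin and IL8 and urine MMPs were measured by human immunoassays before course 1, once on days 7–14 of course 1, at each MRI scan, and at discontinuation or completion. The fold change was calculated as the later-timepoint value divided by the earlier-timepoint value.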
smiles,measurement,value
"COc1cc2c(Oc3ccc4[nH]c(C)cc4c3F)ncnc2cc1OCCCN1CCCC1 [cediranib, Cediranib]","changes in MMP-9, MMP-9 Dimers or MMP-9/NGAL",No significant changes
